# Assay results gathered from unrelated publications.
# Protocols differ between the studies behind these lines.
# Sample: plasma
SMILES,host,route,dose,notes,endpoint,result
c1ccc(-c2nc(N3CCC(c4ccccn4)C3)c3ccccc3n2)nc1 (stereo not shown),female BALB/c mouse,oral,12.5 mg/kg,,MRT(0-t),5.1 h
COc1nc(-c2cc(C)c(N[C@@H](C)c3ccc(F)cc3)nn2)ccc1-n1cnc(C)c1,male CD-1 mouse,intravenous,1 mg/kg,single dose,MRT(0-t),3.62 h
CCc1cc(C(=O)NC)c2nccc(N3CCc4c(cc(Cn5ccnc5)cc4-c4cn(C)nc4C(F)(F)F)C3=O)c2c1,male CD-1 mouse,intravenous,3 mg/kg,,MRT(0-inf),0.5 h
COc1nc(-c2cc(C)c(N[C@@H](C)c3c(F)cc(F)cc3F)nn2)ccc1-n1cnc(C)c1,male CD-1 mouse,intravenous,1 mg/kg,single dose,MRT(0-t),3.3 h
Cc1cc(NC(=O)c2cccc3cc(-c4cccc5[nH]nc(N)c45)ccc23)ccc1F,male CD-1 mouse,oral,10 mg/kg,,MRT(0-inf),3.54 h
COc1cc(C2Oc3cc([C@H]4Oc5cc(O)cc(O)c5C(=O)[C@@H]4O)ccc3OC2CO)ccc1O (stereo partly shown),male CD-1 mouse,intravenous,2 mg/kg,,MRT(0-inf),0.103 h
COc1ccc2nccc(N3CCc4c(cc(Cn5ccnc5)cc4-c4cn(C)nc4C(F)(F)F)C3=O)c2c1,male CD-1 mouse,oral,10 mg/kg,,MRT(0-inf),1.4 h
COc1nc(-c2cc(C)c(N[C@@H](C)c3cc(F)cc(F)c3)nn2)ccc1-n1cnc(C)c1,male CD-1 mouse,oral,5 mg/kg,single dose,MRT(0-t),5.4 h
CCc1cc(OC)c2nccc(N3CCc4c(cc(Cn5ccnc5)cc4-c4cn(C)nc4C(F)(F)F)C3=O)c2c1,male CD-1 mouse,intravenous,3 mg/kg,,MRT(0-inf),0.7 h
CC(C)(Nc1nc(-c2ccccn2)nc2ccccc12)c1ccccn1,female BALB/c mouse,intravenous,1 mg/kg,,MRT(0-t),1.2 h
